ChEMBL document CHEMBL1128208, “(3SR,4aRS,6SR,8aRS)-6-(1H-tetrazol-5-yl)decahydroisoquinoline-3-carboxylic acid, a novel, competitive, systemically active NMDA and AMPA receptor antagonist” (J Med Chem, 1995)
Several values for one entry are separate records, joined by “and”; a condition that tells them apart may be missing. Identical values can stand only once.

Assays:
[1] = Compound was evaluated for high binding affinity towards glycine site on the NMDA receptor; set-up: species or system Rattus norvegicus
Rattus norvegicus [2] = organism: Rattus norvegicus; test: Compound was evaluated against compound induced depolarization of NMDA receptor in rat cortical slice preparation; type: functional
Outline: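 Cortical slice preparation in which depolarization was induced by 40 μM NMDA. Antagonism was measured as inhibition of this depolarization, and […].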

[3] = target: Glutamate receptor ionotropic AMPA (Homo sapiens, UniProt P42261+P42262+P42263+P48058); test: Binding affinity against Ionotropic glutamate receptor AMPA using [3H]AMPA as a radioligand; type: protein-complex assay
Xenopus sp. [4] = organism: Xenopus sp.; test: Compound was evaluated for blocking of depolarization induced by 30 uM AMPA in xenopus oocytes injected with rat brain m-RNA; type: functional, frog
Xenopus sp. [5] = organism: Xenopus sp.; test: Compound was evaluated for blocking of depolarization induced by 30 uM NMDA in xenopus oocytes injected with rat brain m-RNA
Glutamate NMDA receptor = test: Binding affinity against NMDA receptor using [3H]-CGS- 19755 as a radioligand in rat
Outline: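 Displacement of the selective NMDA-site radioligand [3H]CGS 19755. Run in triplicate unless otherwise indicated; IC50 reported.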

Rattus norvegicus [6] = organism: Rattus norvegicus; test: Inhibitory activity against compound induced depolarization of AMPA receptor in rat cortical slice preparation; type: functional
Outline: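 Cortical slice preparation. Depolarizations evoked by 40 μM AMPA or 40 μM quisqualic acid (QUIS); the value is the IC50 for inhibition of the agonist response.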

Rattus norvegicus [7] = organism: Rattus norvegicus; test: Inhibitory activity against compound induced depolarization of Kainic acid receptor in rat cortical slice preparation; type: functional
Outline: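 Cortical slice depolarizations evoked by 10 μM kainic acid. Test compound at concentrations up to 100 μM; the value is the IC50 for inhibition.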

Rattus norvegicus [8] = organism: Rattus norvegicus; test: Inhibitory activity against compound induced depolarization of NMDA receptor in rat cortical slice preparation; type: functional
Outline: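 Cortical slice preparation. Depolarizations evoked by 40 μM NMDA; the value is the IC50 for inhibition of the NMDA response.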

[9] = target: Glutamate receptor ionotropic kainate; test: Binding affinity against Ionotropic glutamate receptor kainate using [3H]-Kainic acid as a radioligand; type: protein-complex assay
Outline: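 Displacement of [3H]kainic acid from kainate receptor sites. Run in triplicate unless otherwise indicated; IC50 reported.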

[10] = Binding affinity towards glycine site on the NMDA receptor was determined; set-up: species or system Rattus norvegicus

Row | SMILES | IC50 [3] [µM] | IC50 (Glutamate NMDA receptor) [µM] | IC50 (Rattus norvegicus [6]; Rattus norvegicus) [µM] | IC50 (Rattus norvegicus [7]) [µM] | IC50 (Rattus norvegicus [8]; Rattus norvegicus) [µM] | IC50 (Rattus norvegicus [6]) [µM] | IC50 (Rattus norvegicus [8]) [µM] | IC50 [9] [µM] | further results
1 | O=C1Nc2cc(Cl)ccc2CC1[N+](=O)[O-] (centres undefined) |  |  |  |  |  |  |  |  | IC50 [1]: 0.41 µM; KbS (Rattus norvegicus [2]): 6.7 µM and 9.2 µM
2 | O=[N+]([O-])c1ccc2cc(NS(=O)(=O)C(F)(F)F)c(O)nc2c1 |  |  |  |  |  |  |  |  | Ki [3]: 0.6 µM; Ki (Xenopus sp. [4]): 0.37 µM; Ki (Xenopus sp. [5]): 0.62 µM
3 | O=C(O)[C@H]1CC[C@H]2CN[C@H](C(=O)O)C[C@H]2C1 (racemic) | > 100 | > 100 | > 100 | > 100 | > 100 |  |  |  | 
4 | O=C(O)[C@@H]1C[C@H]2C[C@@H](c3nnn[nH]3)CC[C@H]2CN1 (racemic) | 12.8 | 1.6 |  | > 100 |  | 40.9 | 7.5 | 31.8 | 
5 | O=C(O)[C@@H]1C[C@H]2C[C@H](c3nnn[nH]3)CC[C@H]2CN1 (racemic) | > 100 | 38.4 | > 100 |  | 65 |  |  | > 100 | 
6 | O=C(O)[C@@H]1C[C@H]2C[C@@H](Cc3nnn[nH]3)CC[C@H]2CN1 (racemic) | 84.5 | 0.82 | > 100 | > 100 | 1.4 |  |  | > 100 | 
7 | O=C(O)[C@@H]1C[C@H]2C[C@@H](CCc3nn[nH]n3)CC[C@H]2CN1 (racemic) [TEZAMPANEL ANHYDROUS] |  | 26.4 | 6 | 31.7 | 61.3 |  |  | 247 | 
8 | O=C(O)[C@@H]1C[C@H]2C[C@@H](c3nnn[nH]3)CC[C@H]2CN1 (stereo in doubt; (+)-6) | > 100 | > 100 |  |  |  | > 100 | > 100 | > 100 | 
9 | O=C(O)[C@@H]1C[C@H]2C[C@@H](c3nnn[nH]3)CC[C@H]2CN1 (stereo in doubt; (-)-6) | 5.7 | 1 |  |  |  | 13.2 | 4.1 | 21 | 
10 | O=[N+]([O-])c1cc2nc(O)c(O)nc2cc1[N+](=O)[O-] [DNQX] |  |  |  |  |  |  |  |  | Ki [3]: 0.36 µM; Ki [10]: 0.39 µM
